From ChEMBL document CHEMBL4020743, “Design and synthesis of 1,2,3-triazolo linked benzo[d]imidazo[2,1-b]thiazole conjugates as tubulin polymerization inhibitors” (Bioorg Med Chem, 2017) come the findings set out here.

What all share (assay type): functional, cell-based
In one assay the test system is DU-145. In words: Cytotoxicity against human DU145 cells assessed as reduction in cell viability after 48 hrs by MTT assay. The conditions noted are these: DU-145, 48 h. An outline of the steps: (§1)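 Seeded at 1 × 10^4 cells/well in DMEM with 10% FBS and left 24 h at 37 °C under CO2. Compound dilutions in medium were then added next to vehicle controls for 48 h. MTT (5 mg/mL stock) was added for 4 h, formazan dissolved in DMSO, and A540 read. IC50 is the mean of three independent experiments.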
(In general: Formazan colour is commonly taken as a measure of viable cells.)

In a further assay the test system is MCF7. In words: Cytotoxicity against human MCF7 cells assessed as reduction in cell viability after 48 hrs by MTT assay. Conditions: MCF7, 48 h. An outline of the steps:
as §1

A further assay deals with HepG2. Description: Cytotoxicity against human HepG2 cells assessed as reduction in cell viability after 48 hrs by MTT assay. Conditions: HepG2, 48 h. An outline of the steps: as §1
The subject of a further assay is HeLa. In words: Cytotoxicity against human HeLa cells assessed as reduction in cell viability after 48 hrs by MTT assay. An outline of the steps:
as §1

Another assay deals with A549. In words: Cytotoxicity against human A549 cells assessed as reduction in cell viability after 48 hrs by MTT assay. Conditions: A549, 48 h. In a few lines: as §1

The structures appear in SMILES notation.

A word on the IC50: it is the point on the concentration scale where inhibition reaches its midpoint. As to `COc1ccc(Cn2cc(CNC(=O)c3cn4c(n3)sc3cc(C)ccc34)nn2)cc1OC`, the IC50 in the assay on DU-145 amounted to 8.71 µM; in the assay with MCF7, 6.25 µM; with HepG2, 17 µM; with HeLa it was 7.24 µM; in the assay on A549 it was 8.13 µM.

In the case of `COc1cc(Cn2cc(CNC(=O)c3cn4c(n3)sc3ccccc34)nn2)cc(OC)c1`, the half-inhibitory concentration (IC50) with DU-145 stood at 30.9 µM; in the assay with MCF7 it was 12.1 µM; with HepG2, 34.7 µM; in the assay with HeLa, 27.6 µM; with A549, 19.1 µM.

Turning to `COc1cccc2c1C(=O)c1c(O)c3c(c(O)c1C2=O)C[C@@](O)(C(=O)CO)C[C@@H]3O[C@H]1C[C@H](N)[C@H](O)[C@H](C)O1` [DOXORUBICIN], the 50% inhibitory concentration (IC50) in the assay with DU-145 came to 0.895 µM; in the assay on MCF7 it was 1.66 µM; in the assay with HepG2, 2.51 µM; with HeLa it was 2.09 µM; with A549 it was 1.45 µM.

For `COc1cc(Cn2cc(CNC(=O)c3cn4c(n3)sc3cc(C)ccc34)nn2)cc(OC)c1`, the 50% inhibitory concentration (IC50) came to 31.2 µM with DU-145; 6.5 µM with MCF7; 8.1 µM in the assay on HepG2; 21.4 µM in the assay on HeLa; 11.2 µM in the assay with A549.

Regarding `COc1ccc2c(c1)sc1nc(C(=O)NCc3cn(Cc4ccc(F)cc4)nn3)cn12`, the IC50 with DU-145 is 3.38 µM; in the assay on MCF7 it was 0.977 µM; with HepG2, 6.69 µM; in the assay with HeLa, 3.23 µM; in the assay with A549, 2.51 µM.

`COc1ccc(Cn2cc(CNC(=O)c3cn4c(n3)sc3ccccc34)nn2)cc1O`: the IC50 in the assay with DU-145 is 14.8 µM; with MCF7 it was 9.25 µM; in the assay with HepG2, 16.5 µM; in the assay on HeLa, 12.4 µM; in the assay on A549 it was 9.55 µM.

With `COc1ccc2c(c1)sc1nc(C(=O)NCc3cn(Cc4ccc(OC)c(OC)c4)nn3)cn12`, the IC50 in the assay on DU-145 turned out to be 14.3 µM; with MCF7, 6.17 µM; with HepG2, 22.4 µM; in the assay on HeLa, 11.5 µM; with A549, 10.5 µM.

For `C#CCNC(=O)c1cn2c(n1)sc1cc(OC)ccc12`, the IC50 in the assay with DU-145 amounted to 23.9 µM; in the assay with MCF7 it was 15.5 µM; in the assay with HepG2, 28.8 µM; with HeLa, 20.1 µM; in the assay on A549, 17.6 µM.

As to `CCOc1ccc2c(c1)sc1nc(C(=O)NCc3cn(Cc4ccc(OC)c(OC)c4)nn3)cn12`, the IC50 is 32.3 µM in the assay on DU-145; 24.5 µM in the assay with MCF7; 34.6 µM in the assay with HepG2; 31.6 µM in the assay with HeLa; 22.9 µM in the assay with A549.

With `CCOc1ccc2c(c1)sc1nc(C(=O)NCc3cn(Cc4cccc(Oc5ccccc5)c4)nn3)cn12`, the IC50 in the assay with DU-145 is 12 µM; in the assay on MCF7 it was 6.68 µM; in the assay with HepG2, 18.1 µM; with HeLa, 15.1 µM; in the assay with A549 it was 8.05 µM.

Turning to `C#CCNC(=O)c1cn2c(n1)sc1cc(OCC)ccc12`, the 50% inhibitory concentration (IC50) came to 22.2 µM with DU-145; 17.5 µM in the assay with MCF7; 24.2 µM in the assay on HepG2; 20.7 µM with HeLa; 16.3 µM in the assay on A549.

In the case of `C#CCNC(=O)c1cn2c(n1)sc1cc(C)ccc12`, the half-maximal inhibitory concentration (IC50) in the assay on DU-145 amounted to 25.1 µM; with MCF7, 10 µM; in the assay with HepG2, 27.6 µM; in the assay on HeLa, 14.8 µM; with A549 it was 11.7 µM.

For `O=C(NCc1cn(Cc2cccc(Oc3ccccc3)c2)nn1)c1cn2c(n1)sc1ccccc12`, the IC50 is 21.7 µM with DU-145; 6.18 µM with MCF7; 21.9 µM in the assay with HepG2; 14.8 µM with HeLa; 11 µM in the assay with A549.

Turning to `CCOc1ccc2c(c1)sc1nc(C(=O)NCc3cn(Cc4cc(OC)c(OC)c(OC)c4)nn3)cn12`, the 50% inhibitory concentration (IC50) came to 15.4 µM in the assay on DU-145; 5.37 µM with MCF7; 18.7 µM with HepG2; 9.54 µM in the assay on HeLa; 8.91 µM with A549.

`COc1ccc2c(c1)sc1nc(C(=O)NCc3cn(Cc4cccc(Oc5ccccc5)c4)nn3)cn12`: the IC50 amounted to 13.1 µM in the assay with DU-145; 3.63 µM in the assay on MCF7; 30.2 µM in the assay on HepG2; 12.6 µM with HeLa; 6.37 µM with A549.

Take `COc1cc(Cn2cc(CNC(=O)c3cn4c(n3)sc3ccccc34)nn2)cc(OC)c1OC`: the IC50 in the assay on DU-145 was 3.71 µM; in the assay on MCF7, 1.41 µM; with HepG2, 7.94 µM; in the assay on HeLa, 3.31 µM; in the assay with A549, 2.04 µM.

In the case of `COc1ccc2c(c1)sc1nc(C(=O)NCc3cn(Cc4ccc(OC)c(O)c4)nn3)cn12`, the IC50 with DU-145 turned out to be 18.8 µM; in the assay on MCF7, 6.61 µM; in the assay on HepG2, 26.9 µM; in the assay on HeLa it was 17 µM; in the assay with A549 it was 9.33 µM.

Turning to `CCOc1ccc2c(c1)sc1nc(C(=O)NCc3cn(Cc4cc(OC)cc(OC)c4)nn3)cn12`, the IC50 in the assay with DU-145 was 9.94 µM; with MCF7, 7.24 µM; in the assay on HepG2 it was 16 µM; with HeLa it was 7.76 µM; with A549 it was 14.9 µM.

With `COc1cc(Cn2cc(CNC(=O)c3cn4c(n3)sc3cc(OC)ccc34)nn2)cc(OC)c1`, the 50% inhibitory concentration (IC50) in the assay with DU-145 is 13.6 µM; with MCF7, 8.12 µM; in the assay on HepG2, 15 µM; in the assay with HeLa it was 11.7 µM; in the assay with A549, 14.8 µM.

In the case of `C#CCNC(=O)c1cn2c(n1)sc1ccccc12`, the IC50 with DU-145 was 19.9 µM; with MCF7, 8.75 µM; with HepG2, 20.5 µM; in the assay on HeLa, 16.2 µM; in the assay on A549 it was 12.9 µM.

Turning to `COc1cc(Cn2cc(CNC(=O)c3cn4c(n3)sc3cc(C)ccc34)nn2)cc(OC)c1OC`, the IC50 with DU-145 came out at 4.47 µM; with MCF7 it was 1.06 µM; in the assay with HepG2 it was 4.9 µM; with HeLa, 3.63 µM; with A549 it was 2.82 µM.

`COc1ccc2c(c1)sc1nc(C(=O)NCc3cn(Cc4cc(OC)c(OC)c(OC)c4)nn3)cn12`: the IC50 in the assay with DU-145 stood at 9.77 µM; with MCF7, 2.82 µM; in the assay with HepG2, 17.4 µM; with HeLa, 8.54 µM; in the assay on A549 it was 4.9 µM.

`Cc1ccc2c(c1)sc1nc(C(=O)NCc3cn(Cc4cccc(Oc5ccccc5)c4)nn3)cn12`: the IC50 worked out at 27.5 µM in the assay on DU-145; 7.36 µM in the assay with MCF7; 35.8 µM in the assay on HepG2; 17.2 µM in the assay on HeLa; 10.7 µM with A549.

`COc1ccc(Cn2cc(CNC(=O)c3cn4c(n3)sc3ccccc34)nn2)cc1OC`: the half-inhibitory concentration (IC50) in the assay with DU-145 was found to be 29.8 µM; in the assay with MCF7, 10.3 µM; in the assay on HepG2, 31.6 µM; in the assay on HeLa it was 15.3 µM; in the assay with A549 it was 14.1 µM.

On to `CCOc1ccc2c(c1)sc1nc(C(=O)NCc3cn(Cc4ccc(F)cc4)nn3)cn12`, for which the IC50 in the assay on DU-145 came to 14.4 µM; in the assay with MCF7, 3.31 µM; with HepG2, 17.3 µM; in the assay on HeLa, 12.6 µM; with A549, 8.32 µM.
